Source: PubChem BioAssay
Sampled rows, rich in hits. Any-hit rate of the full collection: about 1.8%.
TDP2 inh = human TDP2 enzyme inhibitors, primary screen, biochemical, epi absorbance, recombinant enzyme; Tyrosyl-DNA phosphodiesterase 2 (Homo sapiens), O95551; T5PNP hydrolysis, p-nitrophenol absorbance 415 nm; inhibition, % at 12.8 µM; 0.34% of 370,000 active; AID 720702, 2013;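 active means inhibition above the mean of all tested compounds plus 3 SD, set per campaign, cut at about 25% in these data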;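 further: 0% = DMSO with enzyme and 100% = buffer with substrate but no TDP2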
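System – recombinant human TDP2 · Amount – 120 nM TDP2 per well · Buffer or medium – Mg2+-containing Tris-HCl buffer, pH 7.5 · Reagent – T5PNP substrate, 5 mM · Dosing – 12.8 µM single point, 1% DMSO · Incubation – 2 h at 37 °C · Measured by – epi absorbance · Read-out basis – percent inhibition · Benchmarks – high control without enzyme, low control DMSO plus TDP2 · Repeats – singlicate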
MBD2 DNA inh = inhibitors of MBD2 binding to methylated DNA, primary screen, biochemical, TR-FRET, DNA-binding domain, human | MBD2 binding to methylated oligonucleotide | 0.31% of 370,000 active | Methyl-CpG-binding domain protein 2 (Homo sapiens), Q9UBB5 | inhibition, % at 4.4 µM; in the data active means inhibition above about 13%
Target sequence (Q9UBB5 whole entry, looked up, the tested form may be a part): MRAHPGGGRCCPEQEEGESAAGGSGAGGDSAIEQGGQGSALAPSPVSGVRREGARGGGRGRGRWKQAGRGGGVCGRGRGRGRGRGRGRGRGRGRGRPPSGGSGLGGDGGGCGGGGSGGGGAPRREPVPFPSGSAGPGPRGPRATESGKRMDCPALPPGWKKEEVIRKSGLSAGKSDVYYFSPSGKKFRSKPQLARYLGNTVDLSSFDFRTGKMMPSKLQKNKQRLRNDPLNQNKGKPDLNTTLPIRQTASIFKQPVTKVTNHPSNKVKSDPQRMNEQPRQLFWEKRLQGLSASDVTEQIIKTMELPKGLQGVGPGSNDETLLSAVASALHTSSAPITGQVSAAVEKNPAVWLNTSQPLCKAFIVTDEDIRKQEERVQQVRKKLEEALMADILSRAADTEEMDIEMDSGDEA
CASP6 VEID inh = human caspase-6 inhibitors, primary screen, biochemical, VEID-R110 fluorescence, single point, set 2; inhibition, % at 12.5 µM; purified caspase-6, Z-VEID-R110 cleavage fluorescence; 0.53% of 350,000 active; AID 686996, 2013;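 active means mean inhibition across replicates at least about 35%, with every replicate also reaching that limit, limit read from the data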;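 further: 0% = median of neutral control wells and 100% = no fluorescence left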
LEDGF integ inh = blockers of LEDGF/p75-dependent integrase strand transfer – biochemical, TR-FRET, high throughput, primary screen; HIV-1 integrase (with human LEDGF/p75); TR-FRET IN-LEDGF/p75 DNA integration, Eu/Cy5; inhibition, % at 3.7 µM; 0.64% of 370,000 active;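 active means inhibition above the screen-wide mean plus 3 SD, cut at about 13% in these data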;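 further: signal is the Cy5 over europium emission ratio at 671 and 618 nm; 0% = plate median of compound wells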
UHRF1 binding = UHRF1 methylated DNA binding inhibitors, primary screen, counter-screen for MBD2 inhibitor project, biochemical, TR-FRET, human UHRF1, single concentration | E3 ubiquitin-protein ligase UHRF1 (Homo sapiens), Q96T88 | UHRF1 binding to methylated oligo | inhibition, % at 4.4 µM | 0.75% of 370,000 active; in the data active means inhibition above about 21%;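 further: UHRF1 SRA domain binding a hemimethylated CpG hairpin DNA probe; 0% = median of test compound wells and 100% = reference inhibitor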
NSD2 HMT inh = NSD2 histone methyltransferase inhibitors, primary screen, biochemical, AlphaScreen, single concentration, set 2; 0.54% of 310,000 active; NSD2 peptide methylation, 120 min; Histone-lysine N-methyltransferase NSD2 (Homo sapiens), O96028; inhibition, % at 12.5 µM; in the data active means inhibition above about 50%
Alpha artifact = AlphaScreen signal interference with preloaded methylated product, dose response, artefact control for NSD2 inhibitor project, biochemical, cherry-picked samples. AC35, µM (titrated, usually from 10 µM), for inactives: at the top dose activity change, negative = signal loss. AID 1053174, 2014. shares compounds with NSD2 HMT inh. 9.4% of 1,500 active. AlphaScreen artifact counterscreen, preloaded methylated H4 peptide; call rule not given here
Starred values were filed as active, the others as inactive; . = no result given.

SMILES	TDP2 inh	MBD2 DNA inh	CASP6 VEID inh	LEDGF integ inh	UHRF1 binding	NSD2 HMT inh	Alpha artifact
COCC(=O)Nc1ccc2c(c1)[C@@H]1C[C@@H](CC(=O)NCCc3ccccc3)O[C@@H](CO)[C@@H]1O2	.	.	-3.9	.	.	.	.
Cc1ccc(S(=O)(=O)Nc2ccc3c(c2)C(=O)N([C@H](C)CO)C[C@@H](C)[C@@H](CN(C)Cc2ccc(C(F)(F)F)cc2)OCCCC[C@H](C)O3)cc1	.	.	3.0	.	.	.	.
Cc1cccc(NC(=O)CSCC(=O)NCc2cccc(C(F)(F)F)c2)c1	-8.8	3.6	-2.8	2.8	-0.7	97.9*	1.3%
Cc1cc(OCCn2nc(C(=O)O)c3ccccc3c2=O)ccc1C(C)C	-0.7	3.5	4.2	-1.6	-0.4	90.5*	-2.7%
COc1ccc(NC(=O)Nc2ccc3c(c2)[C@@H]2C[C@H](CC(=O)NCc4ccccn4)O[C@H](CO)[C@@H]2O3)cc1	.	.	1.0	.	.	.	.
O=S(=O)(c1ccccc1)N1C[C@@H]2N[C@H](C1)C2c1ccc(-c2ccc(F)cc2)cc1 (stereo partly drawn)	.	.	-2.3	.	.	.	.
Cc1ccc(S(=O)(=O)N(C)CCCC(=O)Nc2ccc(F)cc2)cc1	-6.9	0.3	-0.2	-3.3	-0.5	.	.
COc1cccc(C2c3c(oc4ccccc4c3=O)C(=O)N2CCCN(C)C)c1OC (stereo not drawn)	2.1	-5.3	.	3.9	1.6	60.5*	-0.4%
CCC(CC)c1nnc(NC(=O)CCS(=O)(=O)Cc2ccccc2)s1	11.9	2.0	-2.2	2.3	1.4	61.1*	-0.7%
O=C(CC(F)(F)F)N1C[C@@H]2[C@H](c3ccccc31)[C@@H](CO)N2C(=O)CN1CCOCC1	.	.	3.3	.	.	.	.
COCCN(C(=O)CCC(=O)Nc1cc(C)on1)C(C(=O)NC(C)(C)C)c1ccccc1Cl (stereo not drawn)	1.4	0.4	-0.8	1.5	0.8	139.7*	-5.8%
COc1ccc(/C=C(\C#N)c2nc3ccccc3[nH]2)cc1O	-10.9	-3.5	4.6	-2.7	-2.8	-3.8	.
O=C(C[C@@H]1C[C@H]2c3cc(NC(=O)CC4CC4)ccc3O[C@H]2[C@H](CO)O1)NCCc1ccccc1	.	.	-1.9	.	.	.	.
Cc1ccc(S(=O)(=O)/N=C2/NC(=O)/C(=C\c3cc(Br)cc(Br)c3O)S2)cc1	.	.	.	.	.	109.3*	-3.6%
O=C(CSc1ccc(Cl)cc1)Nc1cc(-c2nc3ncccc3o2)ccc1Cl	7.9	5.3	-1.0	2.1	-1.7	50.9*	-6.4%
O=C(O)CC1S/C(=N/N=C/c2ccc(-c3ccccc3[N+](=O)[O-])o2)NC1=O (stereo not drawn)	-0.4	2.6	.	3.8	1.0	91.5*	0.9%
C(=N\Nc1ccccn1)/c1cccnc1	-1.3	4.0	-0.8	-3.5	-1.4	6.7	.
O=C(CCCN1C(=O)/C(=C/c2cccs2)SC1=S)Nc1ccc(O)c(C(=O)O)c1	.	.	.	.	.	53.1*	-13.6%
O=C(NCCO)c1cccc2c1C(=O)c1ccccc1-2	8.6	1.7	.	1.8	-0.3	-2.3	.
C[C@H](CO)N1C[C@H](C)[C@H](CN(C)C(=O)Nc2cccc3ccccc23)Oc2c(NC(=O)c3nc4ccccc4s3)cccc2C1=O	.	.	-0.3	.	.	.	.
CCOC(=O)c1ccc(N=c2scc(C)n2CC)cc1	-0.1	0.2	-1.0	-1.0	2.0	51.1*	-12.0%
CC1=C(C#N)c2nc(N)c(C#N)c(C)c2/C1=C\c1ccc(-c2ccccc2C(=O)O)o1	5.6	-0.5	53.6*	10.1	14.6	81.9*	-11.9%
Nc1nnc2c(n1)CCCC2	20.8	-2.6	.	4.9	-0.2	58.4*	7.2%
Cc1ccc(S(=O)(=O)N(C)C[C@@H]2Oc3ccc(NC(=O)NC4CCCCC4)cc3C(=O)N([C@H](C)CO)C[C@@H]2C)cc1	.	.	-1.2	.	.	.	.
